# Screening results deposited in PubChem by several laboratories.
# Shown are actives, neighbours in structure and some others; about 3.4% of the full set was active somewhere.
# ANO1 block: TMEM16A chloride channel inhibitors, primary screen, cell-based, HTS; Anoctamin-1 (Mus musculus), Q8BHY3; HEK293 TMEM16A/YFP iodide influx fluorescence, ionomycin; normalized B-score (activity score, 25-100; higher = stronger inhibition) at 10 µM; 310,000 tested, 1.2% active;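 active = ratio plate-corrected score three or more library SD toward inhibition, starting fluorescence score within five deviations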;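 note: score derived from kinetic fluorescence span divided by baseline fluorescence per well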
# IMP-1 inh: IMP-1 metallo-beta-lactamase inhibitors, primary screen, biochemical, epi-absorbance readout, Pseudomonas aeruginosa enzyme; purified IMP-1, nitrocefin hydrolysis, epi-absorbance fluorescence; AID 1556, 2009; metallo-beta-lactamase IMP-1 (Pseudomonas aeruginosa); inhibition, % at 5.6 µM; 290,000 tested, 0.45% active;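 active = inhibition above the mean plus 3 SD of all compounds in the same screening run, cut at about 4.5% in these data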;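 note: 0% = IMP-1 with DMSO and 100% = DMSO wells lacking enzyme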
#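 System: Purified IMP-1 | Read-out basis: Percent enzyme inhibition | Controls: IMP-1 with DMSO as 0%, enzyme-free DMSO as 100% | Replicates: One well per compound | Doses: 5.6 µM nominal single concentration | Detection: Epi-absorbance fluorescence, 480 nm excitation, 530 nm emission | Incubation: 25 °C, 15 min preincubation, 25 min reaction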
# CHT block: inhibitors of human choline transporter CHT; CHT-expressing cells, membrane potential dye, choline response; hits give low values; 310,000 tested, 0.86% active; High affinity choline transporter 1 (Homo sapiens), Q9GZV3; B-score at 10 µM;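 active = B-score over 3 SD under the library average, and starting fluorescence ratio not unusually high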;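 note: choline stimulus applied at its EC90 after an EC20 pre-addition; B-score computed on integrated fluorescence ratio after choline addition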
# Target sequence (Q9GZV3 whole entry, looked up): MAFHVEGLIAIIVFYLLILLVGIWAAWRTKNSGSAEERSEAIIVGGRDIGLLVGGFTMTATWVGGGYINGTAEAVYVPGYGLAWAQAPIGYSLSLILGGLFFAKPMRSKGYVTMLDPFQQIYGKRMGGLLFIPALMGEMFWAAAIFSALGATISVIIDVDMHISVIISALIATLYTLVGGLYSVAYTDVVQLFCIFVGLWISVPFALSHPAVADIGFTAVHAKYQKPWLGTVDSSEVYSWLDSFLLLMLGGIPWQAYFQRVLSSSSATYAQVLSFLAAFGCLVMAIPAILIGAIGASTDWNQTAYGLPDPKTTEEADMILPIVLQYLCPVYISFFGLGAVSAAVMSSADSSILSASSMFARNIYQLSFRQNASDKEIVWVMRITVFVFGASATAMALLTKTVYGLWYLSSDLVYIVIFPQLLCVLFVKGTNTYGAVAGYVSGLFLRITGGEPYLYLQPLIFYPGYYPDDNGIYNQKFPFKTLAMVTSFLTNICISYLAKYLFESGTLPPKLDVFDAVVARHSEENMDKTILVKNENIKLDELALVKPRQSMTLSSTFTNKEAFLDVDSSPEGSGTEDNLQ
# TMEM16A act: TMEM16A chloride channel activators or potentiators, primary screen, cell-based, HTS; Anoctamin-1 (Mus musculus), Q8BHY3; HEK293 TMEM16A/YFP-H148Q/I152L, iodide quench fluorescence; hits give low values; 340,000 tested, 0.3% active; AID 623877, 2012; B-score at 10 µM;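 active = fluorescence-ratio B-score plate-corrected deviation score at least 3 library SD below zero, with starting fluorescence score within 5 deviations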;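 note: channel opened by trigger with iodide after compound preincubation; score built on the fluorescence ratio of max minus min over baseline; more negative score means more quench and so TMEM16A activation or potentiation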
# CHT allo act: CHT positive allosteric modulators, primary screen, cell-based, membrane potential dye, choline EC20 | AID 488977, 2010 | High affinity choline transporter 1 (Homo sapiens), Q9GZV3 | CHT-expressing cells; hits give high values; LV-AA mutant CHT in HEK293 cells | B-score at 10 µM | 310,000 tested, 0.49% active;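 active = initial fluorescence not abnormally high and integrated response B-score, plate-corrected, over 3 SD above library mean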
# VIM-2 inh: VIM-2 metallo-beta-lactamase inhibitors, primary screen, biochemical, epi-absorbance readout, Pseudomonas aeruginosa enzyme. AID 1527, 2009. 290,000 tested, 0.89% active. purified VIM-2, nitrocefin hydrolysis, epi-absorbance fluorescence. inhibition, % at 5.6 µM;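 active = inhibition above the mean of all tested compounds plus 3 SD, cutoff set per screening run, cut at about 7.5% in these data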;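 note: red hydrolysis product quenches plate fluorescence so inhibitors raise well fluorescence; 0% = enzyme with DMSO and 100% = DMSO without enzyme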
# The depositor's hits bear a star; i = inactive; nt = no result given.
SMILES,ANO1 block,IMP-1 inh,CHT block,TMEM16A act,CHT allo act,VIM-2 inh
CCN(Cc1ccc2c(c1)OCCO2)C(=O)CSc1nc(C)nc2sc(C)c(C)c12,nt,nt,nt,i,nt,nt
Cc1ccc(N=C2NC(=O)CS2)cc1C,i,-2,i,i,i,-2
O=C(CS(=O)CC(=O)Nc1cccnc1)Nc1ccc(F)cc1 (stereo unspecified),i,-2,i,i,i,-2
O=C(c1ccc2c3n(nc2c1)-c1ccccc1CO3)N1CCCCC1,i,nt,-5.3*,i,i,nt
COc1ccc(Cc2nc(C(=O)Nc3ccc(Cl)cc3)cs2)cc1,100*,-3,i,i,i,-3
COC(=O)c1c(/N=C/N(C)C)sc2c1CCN(c1ncc(C(F)(F)F)cc1Cl)C2,i,5.0*,i,i,i,-1
COc1ccc(-c2cc(C(=O)Nc3cc(Cl)ccc3O)no2)cc1,i,25*,i,i,i,-5
O=C(N/N=C/c1cn(Cc2ccccc2)c2ccccc12)c1ccncc1,100*,-3,i,i,i,-3
CNC(C)C#Cc1ccc2oc3cccc(OC)c3c(=O)c2c1 (stereo unspecified),i,1,i,i,i,8.3*
COc1ccc(Nc2c3ccccc3nc3ccccc23)cc1,i,-4,i,i,i,9.2*
COc1ccc(CCN2C(=O)CC(C(C)c3ccccc3)C2=O)cc1OC (stereo unspecified),i,24*,i,i,i,-1
O=C(NNc1c([N+](=O)[O-])cc(C(F)(F)F)cc1[N+](=O)[O-])c1ccco1,100*,-3,i,i,i,-1
COc1cccc(OC)c1C(=O)Nc1ccc(S(=O)(=O)Nc2cc(C)nc(C)n2)cc1,i,-1,-5.3*,i,i,-1
CN1CCN(C(=O)c2ccc3c(Cl)c4c(nc3c2)CCCC4)CC1,i,1,i,i,i,11*
COCCCn1c(C(=O)NCCN2CCOCC2)cc2c(=O)n3cccc(C)c3nc21,i,0,i,i,i,9.4*
CSc1nc2c(c(-c3ccc(O)cc3)c1C#N)CCC2,i,-4,i,i,i,7.8*
CC(C)C1O/C(=N/C(=O)Nc2ccc(Cl)c(Cl)c2)NC1=O (stereo unspecified),100*,-2,i,i,i,0
CCOC(=O)c1cc(COc2cc(Cl)cc(Cl)c2)on1,i,-4,i,nt,i,-4
C=C(C)CNC(=O)C1CCC(=O)N(CCCc2ccccc2)C1 (stereo unspecified),i,-1,i,i,i,-2
Cc1ccc(S(=O)(=O)N2[C@@H](c3cccc(Cl)c3)C(C(=O)O)=CC[C@H]2c2cccc(C)c2)cc1,25*,nt,i,i,i,nt
COC(=O)C1C2CC(=O)C(C2)C1C(=O)OC (stereo unspecified),nt,nt,nt,i,nt,nt
N#CC(CC(=O)c1ccc(F)cc1)c1ccc2c(c1)OCO2 (stereo unspecified),i,-3,i,i,i,-3
COc1cc(C2C=C(c3cccs3)Nc3ncnn32)cc(OC)c1OC (stereo unspecified),nt,-1,nt,i,nt,2
O=C(NC(NC(=S)Nc1ccc(Cl)cc1Cl)C(Cl)(Cl)Cl)c1cccc([N+](=O)[O-])c1 (stereo unspecified),100*,0,i,i,i,0
CC(C)(C)c1ccc(C(=O)Nc2cccc3c(=O)[nH][nH]c(=O)c23)cc1,i,5.9*,i,i,i,-3
SMILES,ANO1 block,IMP-1 inh,CHT block,TMEM16A act,CHT allo act,VIM-2 inh
CCCCc1ccc(NC(=O)CSc2nc(=O)n(CCN3CCOCC3)c3c2CCC3)cc1,i,nt,i,i,i,nt
Cc1ccc(N2CC(NC(=O)C3CC3)CC2=O)cc1 (stereo unspecified),i,nt,i,i,i,nt
Nn1c(SCc2ccc([N+](=O)[O-])cc2)nc2ccccc2c1=O,i,7.6*,i,i,i,-2
Nc1cc(-c2ccccc2)nn1Cc1ccccc1,i,-4,i,i,i,-1
O=C(Nc1ccccc1N1CCOCC1)c1cc2ccccc2o1,i,0,i,i,i,-3
CC(=O)Nc1ccc(NC(=O)c2c(-c3ccccc3)noc2C)cn1,i,-2,i,i,i,-2
CC(C)C(=O)NC(=S)Nc1ccccc1C(=O)Nc1ccccc1,i,19*,i,i,i,-3
CCCc1cc(-c2[nH]ncc2-c2ccc3c(c2)OCCCO3)c(O)cc1O,25*,-4,i,i,i,-5
O=S(=O)(Nc1c(F)cccc1F)c1ccc(Cl)nc1,i,nt,i,i,i,nt
O=C(Nc1ccccc1C(=O)NCCCN1CCOCC1)c1ccc(F)cc1F,i,-1,i,i,i,0
Cc1ccc(S(=O)(=O)N(C)C)cc1NC(=O)c1cc(=O)[nH]c2ccccc12,i,-1,i,-6.6*,i,-3
COc1ccccc1/C=C/C=C1\Oc2c(ccc(O)c2CN2CCN(CCO)CC2)C1=O,i,27*,i,i,i,2
O=C(NC(Nc1nc2ccc([N+](=O)[O-])cc2s1)(C(F)(F)F)C(F)(F)F)c1ccccc1Cl,100*,-2,i,i,i,-2
O=C(CN(C(=O)c1csnn1)c1cccc(C(F)(F)F)c1)NCCc1ccccc1,i,-1,i,i,i,-2
Cc1ccc(S(=O)(=O)Nc2nc3ccccc3nc2NCc2ccco2)cc1,i,-2,i,i,i,1
Cc1cc(OC(C)C(=O)NCCc2c[nH]c3ccccc23)c2c(C)cc(=O)oc2c1 (stereo unspecified),i,1,i,-10*,i,3
COc1ccc(NC(=O)CN2CCN(c3ccc(F)cc3)CC2)cc1Cl,i,-3,i,-11*,i,-1
CCOc1cc(-c2noc(-c3cccnc3)n2)ccc1OC,i,-2,i,i,i,-1
CC(C)C(c1nnnn1C1CCCC1)N(C)C1CCCCC1 (stereo unspecified),i,-3,i,i,i,0
O=C(c1ccc(-c2ccccc2)cc1)C1CCCN(Cc2ccncc2)C1 (stereo unspecified),100*,-2,i,i,i,-2
Cc1ccccc1N1CCN(c2ccccc2NC(=O)/C=C\C(=O)O)CC1,nt,nt,nt,i,nt,nt
Cc1ccc(CNC(=O)CCS(=O)(=O)c2ccc3c(c2)NC(=O)C(C)S3)cc1 (stereo unspecified),i,-1,i,i,i,-2
